Calls of active or inactive are those of the source. The rule behind the calls is not given here.
Experiments:
[1] = test system: Pseudomonas aeruginosa; assay: Inhibition of Pseudomonas aeruginosa PBP3 using bocillin FL as a fluorogenic substrate assessed as residual activity at 1 mM preincubated for 1 hr followed by substrate addition measured after 30 mins by fluorescence anisotropy assay relative to control
Procedure, shortened: (§1)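 Purified PBP (60 nM) preincubated with compound for 1 h at 30 °C in 100 mM sodium phosphate pH 7 with 0.01% Triton. BOCILLIN FL (30 nM) was then added, and fluorescence anisotropy was read after 30 min. Residual activity is the percentage of the uninhibited control. Run in triplicate.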

[2] = test system: Pseudomonas aeruginosa; assay: Inhibition of Pseudomonas aeruginosa PBP3 using bocillin FL as a fluorogenic substrate assessed as residual activity at 100 uM preincubated for 1 hr followed by substrate addition measured after 30 mins by fluorescence anisotropy assay relative to control; procedure, shortened: as §1
[3] = test system: Pseudomonas aeruginosa; assay: Inhibition of Pseudomonas aeruginosa PBP3 using (2-((benzoyl-D-alanyl)thio)acetic acid) as a substrate assessed as residual activity by measuring substrate turnover at 100 uM incubated for 1 hr followed by substrate addition by absorbance based assay relative to control
Procedure, shortened: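 PaPBP3 (400 nM; 200 nM final) incubated with compound for 1 h at 30 °C in 100 mM sodium phosphate pH 7 with 0.01% Triton. S2d and DTNB (1 mM each, final) were then added, and A412 was followed at 30 °C. Initial rates were corrected for non-enzymatic hydrolysis, measured with 1 mM aztreonam. Residual activity is the percentage of the untreated control. Three technical replicates, standard error.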

[4] = test system: Escherichia coli; assay: Antimicrobial activity against Escherichia coli […] assessed as bacterial growth inhibition incubated for 18 hrs by CLSI protocol based broth microdilution method; assay type: functional
[5] = test system: Pseudomonas aeruginosa; assay: Antimicrobial activity against Pseudomonas aeruginosa PAO1 assessed as bacterial growth inhibition incubated for 18 hrs by CLSI protocol based broth microdilution method; assay type: functional
[6] = test system: Pseudomonas aeruginosa; assay: Antimicrobial activity against permeabilized Pseudomonas aeruginosa assessed as bacterial growth inhibition incubated for 18 hrs by CLSI protocol based broth microdilution method; assay type: functional; conditions: dose 150 µM
[7] = test system: Haemophilus influenzae; assay: Antimicrobial activity against Haemophilus influenzae ATCC 49766 assessed as bacterial growth inhibition incubated for 18 hrs by CLSI protocol based broth microdilution method; assay type: functional
[8] = test system: Pseudomonas aeruginosa; assay: Reversible inhibition of Pseudomonas aeruginosa PBP3 using nitrocefin as substrate assessed as increase in irreversibly bound ceftazidime IC50 by two-fold dilution assay; conditions: dose 150.0 µM
[9] = test system: Haemophilus influenzae; assay: Inhibition of Haemophilus influenzae PBP3 assessed as residual activity at 1 mM preincubated for 1 hr followed by substrate addition measured after 30 mins by fluorescence anisotropy assay relative to control; procedure, shortened: as §1
[10] = test system: Acinetobacter baumannii; assay: Inhibition of Acinetobacter baumannii PBP3 assessed as residual activity at 1 mM preincubated for 1 hr followed by substrate addition measured after 30 mins by fluorescence anisotropy assay relative to control; procedure, shortened: as §1
[11] = test system: Escherichia coli; assay: Inhibition of Escherichia coli PBP3 assessed as residual activity at 1 mM preincubated for 1 hr followed by substrate addition measured after 30 mins by fluorescence anisotropy assay relative to control; procedure, shortened: as §1
[12] = test system: Neisseria gonorrhoeae; assay: Inhibition of Neisseria gonorrhoeae PBP2 assessed as residual activity at 1 mM preincubated for 1 hr followed by substrate addition measured after 30 mins by fluorescence anisotropy assay relative to control; procedure, shortened: as §1
[13] = test system: Acinetobacter baumannii; assay: Antimicrobial activity against Acinetobacter baumannii ATCC 19606 assessed as bacterial growth inhibition incubated for 18 hrs by CLSI protocol based broth microdilution method; assay type: functional; conditions: ATCC 19606 = CIP 70.34 = JCM 6841
[14] = test system: Neisseria gonorrhoeae; assay: Antimicrobial activity against Neisseria gonorrhoeae ATCC 49226 assessed as bacterial growth inhibition incubated for 18 hrs by CLSI protocol based broth microdilution method; assay type: functional
[15] = test system: Pseudomonas aeruginosa; assay: Inhibition of Pseudomonas aeruginosa PBP3 at 1 mM using bocillin FL as a fluorogenic substrate preincubated for 0 to 60 mins followed by substrate addition measured after 30 mins by fluorescence anisotropy assay; conditions: time 0-60 min
Procedure, shortened: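 PaPBP3 preincubated with compound for 0, 30 or 60 min before BOCILLIN FL was added to start the reaction. Otherwise the standard FA competition format: 60 nM protein, 30 nM BOCILLIN FL, pH 7 sodium phosphate with 0.01% Triton, 30 °C.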

[16] = test system: Escherichia coli; assay: Synergistic antimicrobial activity against Escherichia coli […] assessed as bacterial growth inhibition in presence of piperacillin incubated for 18 hrs by checkerboard titration method; assay type: functional, organism-based
[17] = test system: Pseudomonas aeruginosa; assay: Synergistic antimicrobial activity against Pseudomonas aeruginosa PAO1 assessed as bacterial growth inhibition in presence of piperacillin incubated for 18 hrs by checkerboard titration method; assay type: functional, organism-based

| Structure (SMILES) | Activity [1] [%] | MIC [4] [µg/mL] | MIC [5] [µg/mL] | MIC [6] [µg/mL] | other results |
| --- | --- | --- | --- | --- | --- |
| OB(O)c1cccc(-c2nnn[nH]2)c1 | 82 |  |  |  |  |
| O=C(O)C[C@@H]1OB(O)c2ccc(OCc3ccccc3)cc21 | 20 |  |  |  |  |
| O=C1CN(C(=O)CNC(=O)c2ccc3c(c2)B(O)OC3)CCN1 | > 90 |  |  |  |  |
| COC(=O)[C@H](NC(=O)c1ccc2c(c1)B(O)OC2)c1ccccc1 |  | > 64 | > 64 | > 64 | Activity [2]: > 90%; Activity [3]: > 90% |
| CN1CCN(C(=O)CNC(=O)c2ccc3c(c2)B(O)OC3CC(=O)O)CC1=O (stereo unspecified) |  | > 64 | > 64 | > 64 |  |
| O=C(c1ccc2c(c1)B(O)OC2)N(Cc1ccccc1)Cc1ccccc1 |  | > 64 | > 64 | > 64 | Activity [2]: 87% |
| NC(=O)[C@H](NC(=O)c1ccc2c(c1)B(O)OC2CC(=O)O)c1ccccc1 (stereo partly specified) |  | > 64 | > 64 | > 64 | MIC [7]: > 64 µg/mL; inhibition [8]: inactive; Activity [9]: 32%; Activity [10]: 73%; Activity [11]: > 90%; Activity [12]: > 90%; MIC [13]: > 64 µg/mL; MIC [14]: > 64 µg/mL; inhibition [15]: inactive; Activity [16]: inactive; Activity [17]: inactive |
| CN1CCN(C(=O)CNC(=O)c2ccc3c(c2)B(O)OC3)CC1=O | > 90 |  |  |  |  |
| CN1CCN(C(=O)[C@@H](Cc2ccccc2)NC(=O)c2ccc3c(c2)B(O)OC3)CC1=O | > 90 |  |  |  |  |
